Data on 15 molecules can be found in ChEMBL document CHEMBL1649372, “Discovery of highly potent agents against influenza A virus” (Eur J Med Chem, 2011).

pIC50: −log10 of the molar value. The source made the active and inactive calls. The calls are words filed in the database; no cut-off is given here.

One test relates to Influenza A virus. Description: Antiviral activity against amantadine-sensitive Influenza A virus A/Hong Kong/8/68 (H3N2) infected in MDCK cells at 0.01 to 10 uM after 2 to 3 days by crystal violet staining by plaque reduction assay. It counts as functional, organism-based. The essentials:
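MDCK monolayer infected with 0.01 MOI A/Hong Kong/8/68 for 1 h at 37 °C. Inoculum removed and cells washed twice with PBS, then overlaid with 1% agar DMEM containing test agent. Plaque formation scored.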
In general terms: Plaques are areas of infected cells; plaque reduction assays count them against a control.
Turning to `C[C@@H]1[C@H]2C[C@@H](C[C@H]1/N=C/c1ccc(O)cc1)C2(C)C`, the result was Active.

The next test deals with Influenza A virus. Briefly: Ratio of compound IC50 to amantadine IC50 for Influenza A virus A/Hong Kong/8/68 (H3N2). It counts as functional.
In the case of `C[C@@H]1[C@H]2C[C@@H](C[C@H]1/N=C/c1ccc(O)cc1)C2(C)C`, the “Ratio IC50” value was 240.

The subject of another test is Influenza A virus. Description: Antiviral activity against amantadine-sensitive Influenza A virus A/Hong Kong/8/68 (H3N2) infected in MDCK cells assessed as host cell survival after 72 hrs by CCK8 method. It counts as functional, organism-based. The essentials: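 Compounds added with TPCK and 0.3% BSA and preincubated 30 min at 37 °C. Cells then infected with about 0.01 MOI A/Hong Kong/8/68 (H3N2) and incubated 72 h at 37 °C in 5% CO2. CCK-8 reagent then added to read host cell survival.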
On the technique in general: Formazan colour is commonly taken as a measure of viable cells.
As a reminder, the pIC50 is −log10 of the IC50, conventionally taken in molar units. As to `Cc1ccc(/C=N/[C@@H]2C[C@@H]3C[C@H]([C@H]2C)C3(C)C)cc1`, the pIC50 is 4.86.
Same read-out and setting: the same measure for `CCN[C@@H]1C[C@@H]2C[C@H]([C@H]1C)C2(C)C`: under 3.70.
Regarding `C[C@@H]1[C@H]2C[C@@H](C[C@H]1/N=C/c1ccc(F)cc1)C2(C)C`, the pIC50 is 4.79.
On to `C[C@@H]1[C@H]2C[C@@H](C[C@H]1NCC1CC1)C2(C)C`, for which the pIC50 was 4.55.
`CN[C@@H]1C[C@@H]2C[C@H]([C@H]1C)C2(C)C`: the pIC50 is 4.63.
On the same count and under the same terms, the same measure for `NC12CC3CC(CC(C3)C1)C2` [AMANTADINE]: 4.68; for `C[C@@H]1[C@H]2C[C@@H](C[C@H]1NCc1ccc(F)cc1)C2(C)C`: under 3.70.
Consider `C[C@@H]1[C@H]2C[C@@H](C[C@H]1/N=C/c1ccccc1)C2(C)C`, for which the pIC50 was 5.11.
On to `C[C@@H]1[C@H]2C[C@@H](C[C@H]1NC1CCCCC1)C2(C)C`, for which the pIC50 is 4.36.
`C[C@@H]1[C@H]2C[C@@H](C[C@H]1/N=C/c1cccc(O)c1)C2(C)C`: the pIC50 is 5.22.
With `C[C@@H]1[C@H]2C[C@@H](C[C@H]1NCc1ccc(O)cc1)C2(C)C`, the pIC50 is under 3.70.
In the case of `CC(C)N[C@@H]1C[C@@H]2C[C@H]([C@H]1C)C2(C)C`, the pIC50 was under 3.70.
`C[C@@H]1[C@H]2C[C@@H](C[C@H]1/N=C/c1ccc(O)cc1)C2(C)C`: the pIC50 is 7.06.
`C[C@@H]1[C@H]2C[C@@H](C[C@H]1/N=C/c1ccc(N(C)C)cc1)C2(C)C`: the pIC50 is 4.42.
On the same count and under the same terms, the same measure for `C[C@@H]1[C@H]2C[C@@H](C[C@H]1/N=C/c1ccccc1O)C2(C)C`: 4.69.
